# Screening results from PubChem.
# Sampled rows, rich in hits. Any-hit rate of the full collection: about 2%.
# Dynein cargo inh – blocks dynein driven cargo transport along microtubules | 3617.4 mouse cells, GR-EGFP nuclear translocation imaging; test concentration mostly 20 µM; stimulated with dexamethasone, 1 µM; active compounds read low | z-score, hits read low | 0.47% of 220,000 active;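 active = plate z-score of nuclear minus cytoplasmic receptor signal below a set negative limit, without overly bright fluorescence or cell loss, cut at about -3.5 in these data, passing the limit was not always enough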;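 note: z-score of nuclear minus cytoplasmic ring GR-EGFP intensity difference per well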
#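 Buffer or medium: Induction medium lacking tetracycline, stripped serum | Also added: Dexamethasone agonist, 1.0 µM final, for 30 min | Timing: 48 h induction, 1 h compound, 30 min dex at 37 °C | Detection: Formaldehyde fixation, Hoechst nuclear stain, 10x automated fluorescence imaging | Measure: Nuclear versus cytoplasmic GR-EGFP signal, averaged per well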
# Furin inh – blocks human furin protease activity. purified furin, fluorogenic substrate cleavage. inhibition, % at 20 µM or 30 µM. 0.061% of 220,000 active. P09958; in the data active = inhibition above about 25%
# Target sequence (P09958 108-714 limits assumed): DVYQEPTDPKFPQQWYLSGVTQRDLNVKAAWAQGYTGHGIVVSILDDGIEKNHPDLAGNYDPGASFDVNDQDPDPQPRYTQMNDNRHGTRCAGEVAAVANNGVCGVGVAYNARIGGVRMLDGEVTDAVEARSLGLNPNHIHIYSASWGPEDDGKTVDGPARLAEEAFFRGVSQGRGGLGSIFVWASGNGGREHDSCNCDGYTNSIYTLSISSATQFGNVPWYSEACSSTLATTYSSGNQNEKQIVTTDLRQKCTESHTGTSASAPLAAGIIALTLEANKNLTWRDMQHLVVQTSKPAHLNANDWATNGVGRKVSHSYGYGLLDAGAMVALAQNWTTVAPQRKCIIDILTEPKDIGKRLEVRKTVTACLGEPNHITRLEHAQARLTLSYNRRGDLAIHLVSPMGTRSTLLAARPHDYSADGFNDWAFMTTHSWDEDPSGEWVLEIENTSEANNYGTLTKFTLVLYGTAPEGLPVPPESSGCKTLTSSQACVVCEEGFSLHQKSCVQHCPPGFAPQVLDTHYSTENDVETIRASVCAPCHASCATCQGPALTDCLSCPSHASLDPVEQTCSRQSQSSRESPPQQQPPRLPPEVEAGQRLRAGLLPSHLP
# Autophagy HCS – autophagy modulation, high-content screen | 0.98% of 190,000 active | calls only at 10 µM (by protocol) | MEF GFP-LC3 puncta imaging; test concentration mostly 10 µM;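 active = percentage of spot-positive cells more than 3 SD above its plate mean, without a fluorescence outlier flag or 80% toxicity; inconclusive = no clear call, values can overlap the other calls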;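 note: spot-positive cell cutoff set from DMSO-treated cells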
# HSV augment – HSV replication enhancement | maximum fold increase | HSV replication augmentation in cells, fold increase | 0.005% of 220,000 active; in the data active = maximum fold increase above about 1.5; inconclusive = no clear call, values can overlap the other calls; tested in PC3 cells
# Insulin prom inh – TRM-6 insulin promoter activity inhibition | TRM-6 cells, insulin promoter-eGFP reporter, imaging; reporter expression induced with tamoxifen | inhibition, % at 2 µM | 0.9% of 130,000 active | AID 1273;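 active = inhibition above the mean plus 3 SD, with well images judged a real hit on visual review, cut at about 60% in these data, passing the limit was not always enough; inconclusive = inhibition over the cutoff but images rejected on review; inactive = inhibition not above the cutoff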
# Insulin prom up – MIN6 insulin promoter up-regulation. MIN6 insulin promoter-GFP reporter, high-content imaging; active compounds read high. z-score at 5 µM. 0.3% of 190,000 active;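 active = z-score above 3 at 5 µM with at least 500 cells counted in the well; inconclusive = wells under 500 cells, flagged as cytotoxic or low count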
# Starred values were filed as active, the others as inactive; i = inactive; ? = inconclusive; nt = no result given; + = active, no number.
SMILES,Dynein cargo inh,Furin inh,Autophagy HCS,HSV augment,Insulin prom inh,Insulin prom up
CCCCCCOc1ccc(CN2CCN(C)CC2)cc1,-0.32,-22,+,i,6,-2.8
Cc1c2ccncc2c(C)c2c1[nH]c1ccccc12,-3.7,-6,+,i,-355,nt
CCCCn1c(O)c(C(C)=NCc2ccc(F)cc2)c(=O)[nH]c1=O,-0.55,-18,i,i,14,0.65
O=Cc1c(C(=O)O)n(Cc2ccc(Cl)cc2)c2ccccc12,1.1,-19,i,?,-59,1.9
CCCCn1c(O)c(C(CC)=NCc2ccc(F)cc2)c(=O)[nH]c1=O,1.2,1,i,i,83*,-0.36
CCC(C)n1c(O)c(C=NCC2CCCO2)c(=O)[nH]c1=S (stereo not given),-0.7,0,nt,i,nt,-0.1
Cc1ccccc1-n1c(/C=C/c2ccccn2)nc2ccccc2c1=O,-0.65,-13,nt,i,nt,-0.54
O=c1[nH]c(=O)n(-c2ccc(F)cc2)c(O)c1C=Nc1ccccc1N1CCCC1,9.5,-14,i,i,-22,4.4*
COc1ccc(N=Nc2c(O)[nH]c(=S)[nH]c2=O)cc1,-1.1,-24,i,i,-25,-0.78
CN(C)/C=c1\sc2c(C#N)cc(C(=O)c3ccc(Br)cc3)n2c1=O,-0.31,-27,i,3.4*,nt,-0.04
Cc1ccc(-c2cc(-c3ccc(C)cc3)[n+](C)o2)cc1,-1.2,-19,i,i,79*,?
CSc1nc(N)c(N=Nc2ccc([As](=O)(O)O)cc2)c(=O)[nH]1,-0.67,27*,nt,i,nt,-0.14
CCN(CC)c1ccc(N=Cc2c(O)n(-c3ccc(OC)cc3)c(=O)[nH]c2=O)cc1,-5.1,-18,i,i,32,-0.36
CN(C)C(=S)SSC(=S)N(C)C,-2.2,-38,+,i,100*,?
O=C(CCl)NCC1CCCO1 (stereo not given),0.11,-21,i,i,nt,-0.5
C[C@@H]1O[C@@H](O[C@H]2C[C@@H](O)[C@]3(CO)[C@H]4[C@H](O)C[C@]5(C)[C@@H](C6=CC(=O)OC6)CC[C@]5(O)[C@@H]4CC[C@]3(O)C2)[C@H](O)[C@H](O)[C@H]1O,-0.19,-12,i,i,-355,nt
Cc1cccc(N2C(=O)/C(=C/c3ccc(N4CCN(C)CC4)o3)C(=O)NC2=S)c1C,0.069,-6,i,i,-73,2.5
CC(Cc1ccccc1)NC(=O)/C=C/C(=O)O (stereo not given),-0.93,-26,i,i,78*,-0.49
CCOP(=O)(OCC)C1(O)C(=O)Nc2ccccc21 (stereo not given),-1,-18,i,i,0,nt
CC(=O)C1=C(C)OC(N)=C(C(=O)OC(C)C)C12C(=O)Nc1ccccc12 (stereo not given),-0.041,-10,i,i,100*,nt
CC1CCCC(C2(O)C(=O)Nc3ccccc32)C1=O (stereo not given),0.61,-13,i,i,-4,5.6*
COc1cc(C[C@@H](C)N)c(OC)cc1I,-0.74,-12,nt,i,nt,-0.17
Cc1ccccc1-n1c(O)c(C=Nc2ccc(N(C)C)cc2)c(=O)[nH]c1=O,-0.44,27*,i,i,-46,-1
Cc1cccc(N=Cc2c(O)n(-c3ccccc3C)c(=O)[nH]c2=O)c1,-0.32,-4,i,i,-26,1.1
CCN(CC)c1ccc(N=Cc2c(O)n(-c3ccc(Cl)cc3)c(=O)[nH]c2=O)cc1,-0.15,-6,+,?,nt,0.38
SMILES,Dynein cargo inh,Furin inh,Autophagy HCS,HSV augment,Insulin prom inh,Insulin prom up
CN(C)c1ccc(N=Cc2c(O)n(CCC3=CCCCC3)c(=O)[nH]c2=O)cc1,-0.73,-16,+,i,21,-0.03
CCc1ccccc1N1C(=O)/C(=C/c2ccc(N3CCN(C)CC3)o2)C(=O)NC1=S,1.5,6,i,i,-60,3.4*
C=CCn1c(O)c(C=Nc2ccc(N(CC)CC)cc2)c(=O)[nH]c1=O,-0.069,-3,i,i,36,-0.57
COc1ccc(NC(=O)c2cc([N+](=O)[O-])ccc2N2CCNCC2)cc1,1.7,0,+,i,nt,-0.74
COC(=O)C[C@]1(C(=O)OC)CN(C#N)N(c2ccc(Cl)cc2)C12c1ccccc1-c1ccccc12,-4.4*,-18,i,i,-142,?
C[C@H]1O[C@@H](O[C@H]2[C@@H](O)C[C@H](O[C@H]3[C@@H](O)C[C@H](O[C@H]4CC[C@@]5(C)[C@H](CC[C@@H]6[C@@H]5CC[C@]5(C)[C@@H](C7=CC(=O)OC7)CC[C@]65O)C4)O[C@@H]3C)O[C@@H]2C)C[C@H](O)[C@@H]1O,0.16,-20,i,i,100*,nt
CN1C2CCC1/C(=C/c1ccccn1)C(=O)/C2=C\c1ccccn1,-3.6*,-14,i,i,i,?
C=CCN1CC[C@]23c4c5ccc(O)c4O[C@H]2/C(=N/NC(=O)c2ccccc2)CC[C@@]3(O)[C@H]1C5,nt,nt,nt,i,nt,nt
CCOC(=O)C1=C(N)OC2=C(C(=O)CCC2)[C@]12C(=O)N(CC(N)=O)c1ccccc12,1.1,-4,nt,i,nt,0.42
COC(=O)[C@@H]1[C@@H](C(=O)OC)C2(c3ccccc3-c3ccccc32)N(c2ccc(Cl)cc2)N1C#N,1.3,-12,?,i,38,nt
OC(CNC1CCCCCCC1)c1ccccc1 (stereo not given),1.4,-2,i,i,nt,-0.8
CC1=CC(=C2C(=O)NC(=S)NC2=O)C=C(C(F)(F)F)N1Cc1ccccc1,-0.12,-7,+,i,-407,-0.16
CC(/C=N/NC(=O)c1n[nH]c2c1CCC2)=C\c1ccccc1,0.55,-12,+,i,-58,-0.97
Cc1cccc(N/N=C(\C(N)=O)C2=NC(C)(C)Cc3ccccc32)c1,-1.1,4,i,i,10,-0.39
CCCCCCn1c(O)c(C=NC2CCN(Cc3ccccc3)CC2)c(=O)[nH]c1=O,-0.094,-12,i,i,26,-0.22
CCOc1cccc(=NC2CCCCC2)c2c(C)n(C)c(C)c12,-1.1,-6,nt,i,nt,?
CCN(CC)c1ccc(N=Cc2c(O)n(CCC3=CCCCC3)c(=O)[nH]c2=O)cc1,0.19,12,+,nt,64,0.87
Cc1ccc(-n2c(O)c(C=NCCCn3ccnc3)c(=O)[nH]c2=O)cc1,0.3,-16,nt,i,nt,-0.04
Cc1cccc(-n2c(O)c(/C=C/C=Nc3ccccc3)c(=O)[nH]c2=O)c1,-0.095,31*,i,?,6,0.63
CC(=O)NC1CC2CCC(C1)N2 (stereo not given),0.083,-23,i,i,79*,0.06
CN1CC[C@@H](c2ccc(F)cc2)[C@H](COc2ccc3c(c2)OCO3)C1,nt,nt,nt,i,nt,nt
CCN1CCN(Cc2ccc(C)cc2)CC1,0.88,-10,i,i,-39,-0.98
